Measured values published in article PMC10962275 (Pharmacological research, 2024).
Converted amounts (≈) assume the structure as drawn. Read-outs that look alike come from different tables or passages of the source.

Key:
[1] = tested on: NFκB; assay: NFκB-driven luciferase reporter assay, NF90-8 cells; assay type: cell-based; conditions: Homo sapiens, 24 h, read-out: NFκB Luciferase 24 hr EC50±SE (μM)
Procedure, shortened: (§1)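 Pa03C and NF90–8 cells carrying an NFκB-driven GFP-luciferase reporter, checked for induction by TNF-α. Seeded, then treated 24 h later with increasing test compound doses in 5% FBS medium for 24 h. Luciferase measured by One-Glo, with parallel alamarBlue viability. Mean ± SEM, n > 2 biological repeats.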

[2] = tested on: Pa03C cells; assay: 3D co-culture spheroid assay, tumor cells; assay type: cell-based; conditions: Homo sapiens; for EC50: read-out: 3D tumor(Pa03C) EC50 (mM); for IC50: read-out: cell killing effect in the 3D spheroid assay
[3] = tested on: CAF19 cells; assay: 3D co-culture spheroid assay, CAFs; assay type: cell-based; conditions: Homo sapiens, Pa03C, read-out: 3D CAF19 EC50 (mM)
Procedure, shortened: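 Pa03C (TdTomato-labelled) and CAF19 (EGFP-labelled) plated together at 1:4 in ultra-low-attachment plates to form spheroids. Treated on days 4, 8 and 12 with rising test compound levels in medium containing 5% serum and 3% growth-factor-reduced Matrigel. Fluorescence intensity read by high-content imaging on days 4, 8, 12 and 14. Mean ± SE, n > 3.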

[4] = target: APE1 (Homo sapiens, UniProt P27695); assay: Kinetic fluorescence based APE1 endonuclease; assay type: biochemical
APE1, sequence (P27695 whole entry): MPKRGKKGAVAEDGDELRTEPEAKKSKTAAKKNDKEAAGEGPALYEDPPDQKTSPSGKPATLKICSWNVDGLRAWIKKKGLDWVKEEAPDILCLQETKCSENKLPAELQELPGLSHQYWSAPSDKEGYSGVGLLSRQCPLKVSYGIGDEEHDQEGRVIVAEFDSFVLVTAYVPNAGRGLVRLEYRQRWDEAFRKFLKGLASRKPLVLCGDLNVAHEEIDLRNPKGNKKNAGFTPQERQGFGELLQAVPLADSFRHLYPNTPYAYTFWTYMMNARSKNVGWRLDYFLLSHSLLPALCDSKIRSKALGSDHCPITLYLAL
Procedure, shortened: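 Recombinant APE1 at 0.07–0.1 nM, tuned before each run for a linear signal, cleaves a double-stranded oligo with a 6-FAM-labelled strand carrying a tetrahydrofuran AP-site mimic and a DABCYL-quenched complement. Read 495/530 over a 5 min kinetic read at 37 °C. A known repair inhibitor serves as reference, also at 20 μM.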

[5] = tested on: NFκB and HIF1α; assay: Ref-1-regulated transcription factor driven luciferase activity; assay type: cell-based, human; conditions: Pa03C and NF90–8 cells, 24 h
[6] = tested on: HIF1α; assay: HIF1α-driven luciferase reporter assay, NF90-8 cells, 1% hypoxia; assay type: cell-based; conditions: Homo sapiens, 24 h, read-out: HIF1α Luciferase 24 hr EC50±SE (μM)
Procedure, shortened: as §1, with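 “a HIF1α-driven” for “an NFκB-driven”, “hypoxia.” for “TNF-α.”, “h under 1% hypoxia.” for “h.”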

[7] = Phase 1 metabolic stability, human liver microsomes; assay type: in vitro ADME; conditions: pH 7.4
Procedure, shortened: (§2)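 Test compound (1 μM) dried under nitrogen, then mixed with human or mouse liver S9 or microsomes (20 mg/mL stock) in phosphate buffer pH 7.4 with 5 mM MgCl2. Reaction started with NADPH (4 mM stock), shaken at 400 rpm. Sampled at 0, 5, 10, 20, 40 and 60 min and quenched with ice-cold acetonitrile; analysed by HPLC.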

[8] = target: T1, Ref-1 (39–318/C138A) (Homo sapiens, UniProt P27695, C138A); assay: WaterLOGSY NMR; assay type: binding; conditions: 20 μM Ref-1, 200 μM compound
T1 sequence (P27695 39-318 C138A): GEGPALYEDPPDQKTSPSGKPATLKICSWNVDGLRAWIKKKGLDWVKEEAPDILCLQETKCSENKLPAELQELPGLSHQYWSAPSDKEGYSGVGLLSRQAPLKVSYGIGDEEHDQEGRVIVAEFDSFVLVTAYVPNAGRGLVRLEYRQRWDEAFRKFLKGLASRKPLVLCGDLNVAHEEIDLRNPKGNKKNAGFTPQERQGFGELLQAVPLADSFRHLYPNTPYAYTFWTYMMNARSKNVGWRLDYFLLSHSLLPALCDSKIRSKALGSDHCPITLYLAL
Procedure, shortened: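 WaterLOGSY spectra acquired with 1.5 s mixing time, 128 scans, 10 ppm sweep width, 1.58 s acquisition time and 5 s relaxation delay. Data multiplied by an exponential function with 1 Hz line broadening before Fourier transformation.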

[9] = Plasma stability, mouse plasma; assay type: in vitro ADME
Procedure, shortened: (§3)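 Human or mouse plasma pre-warmed to 37 °C and added to dried test compound (1 μM) held on a 37 °C heat block. Stopped with cold acetonitrile at 0, 5, 10, 20, 40 and 60 min. Processed samples reconstituted in acetonitrile and analysed by HPLC.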

[10] = tested on: HIF1α; assay: HIF1α-driven luciferase reporter assay, Pa03C cells, 1% hypoxia; assay type: cell-based; conditions: Homo sapiens, 24 h, read-out: HIF1α Luciferase 24 hr EC50 ± SE (μM)
Procedure, shortened: as §1, with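 “a HIF1α-driven” for “an NFκB-driven”, “hypoxia.” for “TNF-α.”, “h under 1% hypoxia.” for “h.”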

[11] = Plasma stability, human plasma; assay type: in vitro ADME
Procedure, shortened: as §3

[12] = CaCO2 bidirectional permeability; assay type: in vitro ADME; conditions: human, Caco-2
[13] = Thermodynamic solubility; assay type: physicochemical; conditions: thermodynamic from solid; for solubility thermodynamic at 24 h: 37 °C; for solubility thermodynamic: phosphate buffer, pH 6.8, aqueous buffer
[14] = Phase 1 metabolic stability, mouse liver microsomes; assay type: in vitro ADME; conditions: pH 7.4
Procedure, shortened: as §2

[15] = Phase 1 metabolic stability, mouse liver S9; assay type: in vitro ADME; conditions: liver S9, pH 7.4
Procedure, shortened: as §2

[16] = Chemical stability in enabling vehicle PKT; assay type: physicochemical
[17] = tested on: NFκB; assay: NFκB-driven luciferase reporter assay, Pa03C cells; assay type: cell-based; conditions: Homo sapiens, 24 h, read-out: NFκB Luciferase 24 hr EC50 ± SE (μM)
Procedure, shortened: as §1

[18] = In vivo PK in mouse; conditions: plasma; for clearance: iv; for AUC(0-inf) / Cmax / half-life: po, 25 mg/kg
[19] = target: Ref-1 (Homo sapiens, UniProt P27695); assay: Redox EMSA; assay type: biochemical
Ref-1, sequence (P27695 whole entry): as the sequence (P27695 whole entry) above

[20] = Phase 1 metabolic stability, human liver S9; assay type: in vitro ADME; conditions: liver S9, pH 7.4
Procedure, shortened: as §2

[21] = tested on: NFκB; assay: NFκB luciferase reporter assay; assay type: cell-based, human; conditions: for IC50: Homo sapiens, Pa03C, read-out: NFκB (IC50 mM)
Procedure, shortened: as §1

[22] = tested on: NF90–8 and Pa03C cells; assay: Cell viability; assay type: cell-based, human; conditions: alamar blue, 24 h
[23] = tested on: Pa03C cells; assay: NADP/NADPH assay; assay type: cell-based, human; conditions: 6 h
[24] = tested on: progressing solid tumors; conditions: phase I clinical trial, ref [34]–[36]; cited from earlier work
[25] = Phase 2 metabolic stability, mouse liver S9; assay type: in vitro ADME
Procedure, shortened: (§4)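 Test compound (1 μM) dried under nitrogen, then incubated with human or mouse liver S9 in UGT reaction mix, shaken at 400 rpm. Stopped with ice-cold acetonitrile at 0, 5, 10, 20, 40 and 60 min. Temazepam internal standard added, then centrifuged; supernatant dried and reconstituted in acetonitrile for HPLC.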

[26] = Phase 2 metabolic stability, human liver S9; assay type: in vitro ADME
Procedure, shortened: as §4

[27] = preclinical models; cited from earlier work
[28] = target: T1, Ref-1 (39–318/C138A); conditions: ref [25]; cited from earlier work
[29] = tested on: NF90–8 cells; assay: Mitochondrial plate-based assay; assay type: cell-based, human; conditions: APX2051 at 10 μM, APX3330 at 50 μM
Procedure, shortened: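 Biolog S-1 Mitoplates activated with Assay Mix for at least 60 min at 37 °C. NF90–8 cells treated 24 h, then collected, counted, resuspended in kit buffer and plated at 5 × 10^4 cells/well. Read kinetically at 590 nm every 5 min for 4 h at 37 °C. Mean ± SEM, n = 2; 2-way ANOVA.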

[30] = FaSSGF, fassgf or other biorelevant

Compound	EC50 [1] [µM]	EC50 [2] [mM]	IC50 [2] [µM]	EC50 [3] [mM]	DNA Repair [4]	EC50 [6] [µM]	CLint scaled at 1 µM [7] [mL/min/kg]	half-life at 1 µM [9] [h]	half-life at 1 µM [11] [h]	Papp A→B [12] [×10⁻⁶ cm/s]	solubility thermodynamic at 24 h [13, 30] [µg/mL]	solubility thermodynamic at 24 h ([13]; FaSSIF) [µg/mL]	solubility thermodynamic at 24 h ([13]; FeSSIF) [µg/mL]	CLint scaled at 1 µM [14] [mL/min/kg]	CLint scaled at 1 µM [15] [mL/min/kg]	clearance [18] [mL/min]	AUC(0-inf) [18] [ng·h/mL]	Cmax [18] [ng/mL]	half-life [18] [h]	CLint scaled at 1 µM [20] [mL/min/kg]	further results
CCC/C(=C\C1=C(OC)C(=O)c2ccccc2C1=O)C(=O)N(CC)CC [APX2009, (E)‐N,N‐diethyl‐2‐[(3‐methoxy‐1,4‐dioxo‐1,4‐dihydronaphthalen‐2-yl)methylidene]pentanamide]	5.1 ± 0.3	0.0046	4.3	0.0078	Neg.	14.3 ± 0.25	4.3	0.567	2.72	33.7	95 (≈ 267 µM)	198 (≈ 557 µM)	558 (≈ 1570 µM)	19.3	7.9	0.683	113	27	1.8	2.9	reduction in both NFκB and HIF1α activity: fold lower doses compared to APX3330 [5]: 2 – 11 fold; peaks in waterLOGSY difference spectra [8]: consistent with interactions with Ref-1; EC50 [10]: 14.5 ± 1.06 µM; efflux ratio [12]: 0.75; solubility thermodynamic [13]: 94 µg/mL (≈ 264 µM); chemical stability in PKT vehicle, stressed ([16]; 60 °C for 4 h): formation of significant amount of the hydroquinone (HQ) of APX2053; chemical stability in PKT vehicle ([16]; room temperature after four days): acceptable stability; EC50 [17]: 18.8 ± 1.35 µM; IC50 [19]: < 1 µM; IC50 [21]: 0.0051 mM
CCC/C(=C\C1=C(O)C(=O)c2ccccc2C1=O)C(=O)N(CC)CC [APX2053, (E)-N,N-diethyl-2-((3-hydroxy-1,4-dioxo-1,4-dihydronaphthalen-2-yl)methylene)pentanamide]	–	0.0161	16	0.0143	Slight. Inhib.	–	2.3	2.2	0.417	39.7	760 (≈ 2230 µM)	1010 (≈ 2960 µM)	1200 (≈ 3510 µM)	19	34.6	0.0217	25400	5700	2.1	1.9	cell viability of reporter cells [22]: do not decrease the NFκB activity or affect cell viability; NADPH levels (ratio of NADPH/NADPt) [23]: does not show reduced NADPH levels; peaks in waterLOGSY difference spectra [8]: consistent with interactions with Ref-1; efflux ratio [12]: 1; NFκB activity ([21]; NF90–8 and Pa03C, any of the doses tested): do not decrease; blocking Ref-1 activated TF activity (for NFκB) ([21]; tested up to 40 μM): ineffective
CCCCCCCCC/C(=C\C1=C(C)C(=O)C(OC)=C(OC)C1=O)C(=O)O [APX3330, reference compound]	33.7 ± 2.81	> 0.02	–	> 0.02	Neg.	55.1 ± 0.44	31.8	1.57	8.48	5.2	1 (≈ 2.64 µM)	671 (≈ 1770 µM)	448 (≈ 1180 µM)	67.4	14.2	0.00833	77900	8820	3.8	4.4	response rate [24]: 32%; CLint scaled at 1 µM [25]: 21.6 mL/min/kg; EC50 [10]: 60.2 ± 4.13 µM; CLint scaled at 1 µM [26]: 5.6 mL/min/kg; solubility thermodynamic [13]: 496 µg/mL (≈ 1310 µM); potency in cell-based proliferation assays [27]: 50 to 75 µM; EC50 [17]: 54.5 ± 1.97 µM; peaks in waterLOGSY difference spectra [28]: consistent with interactions with Ref-1; IC50 [21]: 0.0393 mM; inhibition of mitochondrial function [29]: minimal effects
CC(=O)Nc1sc2c(c1-c1nc3ccccc3s1)CCN(C(C)C)C2 [ARi3, reference compound]	–	–	–	–	–	–	–	–	–	–	–	–	–	–	–	–	–	–	–	–	decrease of Ref-1 endonuclease activity ([4]; 20 μM, positive control): 63%
